# Test results: ChEMBL document CHEMBL1123493, “Synthesis and antiviral activity of the carbocyclic analogues of 5-ethyl-2'-deoxyuridine and of 5-ethynyl-2'-deoxyuridine” (1986)
# Several values for one entry are separate records, joined by “and”; a condition that tells them apart may be missing. Equal entries are not always repeated.
# How the values were obtained:
# [1] = system: Vero; assay: Compound was evaluated for antiviral activity against Herpes Simplex virus (HSV-1 strain 377) in exp. no. 2; assay type: functional, Chlorocebus sabaeus
# [2] = system: Vero; assay: Compound was evaluated for antiviral activity against Herpes Simplex virus (HSV-2 strain MS) in exp. no. 1; assay type: functional, Chlorocebus sabaeus
# [3] = system: Vero; assay: Compound was evaluated for antiviral activity against Herpes Simplex virus (HSV-2 strain MS) in exp. no. 2; assay type: functional, Chlorocebus sabaeus
# [4] = system: Vero; assay: Compound was tested for the inhibition of the replication of herpes simplex virus (HSV-I strain 377) in vero cells of in exp. no. 1; assay type: functional; conditions: Chlorocebus sabaeus
# Method in brief: (§1)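 Inhibition of virus-induced cytopathogenic effect was measured in Vero cells infected with TK⁺ HSV-1 strain 377 or TK⁺ HSV-2 strain MS, using a modified Ehrlich method. Activity is given as a virus rating, which weights both the degree of CPE inhibition and the cytotoxicity of the compound. Potency is given as the minimum inhibitory concentration (MIC₅₀).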
# [5] = system: Vero; assay: Compound was tested for the inhibition of the replication of herpes simplex virus (HSV-I strain 377) in vero cells of in exp. no. 2; assay type: functional; conditions: Chlorocebus sabaeus; method in brief: as §1
# [6] = system: Vero; assay: Compound was evaluated for antiviral activity against Herpes Simplex Virus (HSV-1 strain 377) in vero cells in exp. no. 1; assay type: functional, Chlorocebus sabaeus; method in brief: as §1
# [7] = system: Vero; assay: Compound was tested for the inhibition of the replication of herpes simplex virus (HSV-2 strain MS) in vero cells in exp. no.1; assay type: functional; conditions: Chlorocebus sabaeus; method in brief: as §1
# [8] = system: Vero; assay: Compound was tested for the inhibition of the replication of herpes simplex virus (HSV-2 strain MS) in vero cells in exp. no.2; assay type: functional; conditions: Chlorocebus sabaeus; method in brief: as §1
# [9] = system: Vero; assay: Compound was tested for the inhibition of the replication of herpes simplex virus (HSV-I strain 377) in vero cells in exp. no. 1; assay type: functional; conditions: Chlorocebus sabaeus; method in brief: as §1
# [10] = system: Vero; assay: Compound was evaluated for antiviral activity against Herpes Simplex Virus (HSV-1 strain 377) in vero cells in exp. no.1; assay type: functional, Chlorocebus sabaeus; method in brief: as §1
# [11] = system: Vero; assay: Compound was evaluated for antiviral activity against Herpes Simplex Virus (HSV-2 strain MS) in vero cells in exp. no.2; assay type: functional, Chlorocebus sabaeus; method in brief: as §1
# [12] = system: Vero; assay: Compound was tested for the inhibition of the replication of herpes simplex virus (HSV-I strain 377) in vero cells in exp. no.1; assay type: functional; conditions: Chlorocebus sabaeus; method in brief: as §1
# [13] = system: Vero; assay: Compound was evaluated for antiviral activity against Herpes Simplex Virus (HSV-2 strain MS) in vero cells in exp. No. 1; assay type: functional, Chlorocebus sabaeus; method in brief: as §1
# [14] = system: Vero; assay: Compound was evaluated for antiviral activity against Herpes Simplex Virus (HSV-2 strain MS) in vero cells in exp. No. 2; assay type: functional, Chlorocebus sabaeus; method in brief: as §1
# [15] = system: Vero; assay: Compound was evaluated for antiviral activity against Herpes Simplex Virus (HSV-2 strain MS) in vero cells in exp. No. 3; assay type: functional, Chlorocebus sabaeus; method in brief: as §1
# [16] = system: Vero; assay: Compound was tested for the inhibition of the replication of herpes simplex virus (HSV-I strain 377) in vero cells of in exp. No. 1; assay type: functional; conditions: Chlorocebus sabaeus; method in brief: as §1
# [17] = system: Vero; assay: Compound was evaluated for antiviral activity against Herpes Simplex Virus (HSV-1 strain 377) in vero cells in exp. No. 1; assay type: functional, Chlorocebus sabaeus; method in brief: as §1
# [18] = system: Vero; assay: Compound was evaluated for antiviral activity against Herpes Simplex Virus (HSV-1 strain 377) in vero cells in exp. No. 2; assay type: functional, Chlorocebus sabaeus; method in brief: as §1
# [19] = system: Vero; assay: Compound was tested for the inhibition of the replication of herpes simplex virus (HSV-2 strain MS) in vero cells in exp. No. 1; assay type: functional; conditions: Chlorocebus sabaeus; method in brief: as §1
# [20] = system: Vero; assay: (§2) Compound was tested for the inhibition of the replication of herpes simplex virus (HSV-2 strain MS) in vero cells in exp. No. 2; assay type: functional; conditions: Chlorocebus sabaeus; method in brief: as §1
# [21] = system: Vero; assay: Compound was tested for the inhibition of the replication of herpes simplex virus (HSV-2 strain MS) in vero cells in exp. No. 3; assay type: functional; conditions: Chlorocebus sabaeus; method in brief: as §1
# [22] = system: Vero; assay: Compound was tested for the inhibition of the replication of herpes simplex virus (HSV-I strain 377) in vero cells in exp. No. 1; assay type: functional; conditions: Chlorocebus sabaeus; method in brief: as §1
# [23] = system: Vero; assay: Compound was tested for the inhibition of the replication of herpes simplex virus (HSV-I strain 377) in vero cells in exp. No. 2; assay type: functional; conditions: Chlorocebus sabaeus; method in brief: as §1
# [24] = system: Vero; assay: Compound was tested for the inhibition of the replication of herpes simplex virus (HSV-I strain 377) in vero cells in exp. No. 3; assay type: functional; conditions: Chlorocebus sabaeus; method in brief: as §1
# [25] = system: Vero; assay: Compound was evaluated for antiviral activity against Herpes Simplex Virus (HSV-1 strain 377) in vero cells in exp. No. 3; assay type: functional, Chlorocebus sabaeus; method in brief: as §1
# [26] = system: Vero; assay: as §2; assay type: functional; conditions: Chlorocebus sabaeus; method in brief: as §1; remark: listed apart in the source
# [27] = system: Vero; assay: Compound was evaluated for antiviral activity against Herpes Simplex Virus (HSV-2 strain MS) in vero cells in exp. no. 3; assay type: functional, Chlorocebus sabaeus; method in brief: as §1
# [28] = system: Vero; assay: Compound was evaluated for antiviral activity against Herpes Simplex Virus (HSV-1 strain 377) in vero cells in exp. no. 3; assay type: functional, Chlorocebus sabaeus; method in brief: as §1
# [29] = species: Oryctolagus cuniculus; assay: Compound was tested for the inhibition of the replication of herpes simplex virus in vero cells of HSV-2 strain MS in rabbit kidney cells; assay type: functional
# [30] = species: Oryctolagus cuniculus; assay: Compound was evaluated for antiviral activity against HSV-2 strain MS in rabbit kidney cells; assay type: functional
# [31] = species: Oryctolagus cuniculus; assay: Compound was evaluated for antiviral activity against Herpes Simplex Virus (HSV-1 strain 377) in rabbit kidney cells; assay type: functional
# [32] = species: Oryctolagus cuniculus; assay: Compound was tested for the inhibition of the replication of herpes simplex virus (HSV-I strain 377) in rabbit kidney cells; assay type: functional
# [33] = system: Vero; assay: Compound was tested for the inhibition of the replication of herpes simplex virus (HSV-I strain 377) in vero cells in exp. no. 3; assay type: functional; conditions: Chlorocebus sabaeus; method in brief: as §1
smiles,measurement,setting,value
CCc1cn(C2CC(O)C(CO)C2)c(=O)[nH]c1=O (stereo not given),VR,[1],2.1
same,VR,[2],1.1
same,VR,[3],1.1
same,MIC50,[4],45 mg/L
same,MIC50,[5],70 µg/mL and 270 µM
same,VR,[6],2.4
same,MIC50,[7],230 µg/mL and 890 µM
same,MIC50,[8],180 µg/mL and 700 µM
same,MIC50,[9],170 µM
C#Cc1cn(C2CC(O)C(CO)C2)c(=O)[nH]c1=O (stereo not given),VR,[10],0.9
same,VR,[11],1.1
same,MIC50,[8],210 µg/mL and 830 µM
same,MIC50,[12],250 µg/mL and 990 µM
Nc1ncnc2c1ncn2[C@@H]1O[C@H](CO)[C@@H](O)[C@@H]1O [VIDARABINE],VR,[13],1.7
same,VR,[14],1.3
same,VR,[15],1.2
same,MIC50,[16],18 mg/L
same,VR,[17],2.1
same,VR,[18],2
same,MIC50,[19],22 µg/mL and 80 µM
same,MIC50,[20],45 µg/mL and 170 µM
same,MIC50,[21],24 µg/mL and 90 µM
same,MIC50,[22],70 µM
same,MIC50,[23],15 µg/mL and 60 µM
same,MIC50,[24],5 µg/mL and 20 µM
same,VR,[25],2.4
CCc1cn([C@H]2C[C@H](O)[C@@H](CO)O2)c(=O)[nH]c1=O [EDOXUDINE],VR,[14],2.2
same,VR,[18],2.3
same,MIC50,[20],37 mg/L
same,MIC50,[23],20 µg/mL and 80 µM
same,MIC50,[26],140 µM
CC(=O)OC[C@H]1O[C@@H](n2cc(C#C[Si](C)(C)C)c(=O)[nH]c2=O)C[C@@H]1OC(C)=O,VR,[27],0
same,VR,[28],0
Cc1cn([C@@H]2C[C@H](CO)[C@@H](O)C2)c(=O)[nH]c1=O,MIC50,[29],7 mg/L
same,VR,[30],3.2
same,VR,[31],5.4
same,MIC50,[32],0.8 mg/L
C[Si](C)(C)CCc1cn([C@H]2C[C@H](O)[C@@H](CO)O2)c(=O)[nH]c1=O,VR,[27],0.1
same,VR,[28],0.5
same,MIC50,[33],320 µg/mL and 980 µM
